Assay results as given in article PMC5723703 (Pharmacology Research & Perspectives, 2017).
Values joined by “and” are separate entries in the source; they are usually repeats but may differ in a detail not shown here. Identical values can stand only once. Like-named read-outs stand apart in the source and are kept apart here. Each block holds one molecule with its values, some of them ahead of it.

Legend:
[1] = system: rat trachea; test: Isometric force development, isolated rat tracheal rings
[2] = system: Wistar rats; test: In vivo lung function; parameters: species or system rat; details: n = 10
Procedure, shortened: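 Male Wistar rats (200-250 g), acclimatised at least 7 days, were unrestrained, conscious and breathing spontaneously in whole-body plethysmograph chambers (calibrated with a 5 mL air injection), one rat per chamber. Baseline was recorded for 120 min. Single oral dosing used 0.25% methylcellulose/0.05% Tween 80 vehicle, followed by recording for 6 h.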

[3] = system: spontaneous hypertensive rats; test: Blood pressure and heart rate by telemetry in conscious SHR; type: in vivo, rat
[4] = molecular target: T1, S1P1 receptor (Homo sapiens, UniProt P21453); test: Ca2+ mobilization assay; type: cell-based
[5] = system: C57BL/6 mice; test: Mouse MOG33-55 EAE model with spinal cord histopathology; type: in vivo
Procedure, shortened: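 EAE was induced in 6-week-old female C57BL/6JOlaHsd mice with 150 μg MOG33-55 in CFA, s.c. into both flanks under isoflurane, plus a pertussis toxin boost. Dosing was 6 mg·kg^‐1·day^‐1 or vehicle (0.25% methylcellulose, 0.05% Tween 80) from day 0 or day 14, with daily scoring 0–5. Spinal cords were taken after saline perfusion, formalin-fixed, and 4 μm sections stained with HE and cresyl violet/Luxol fast blue; naïve mice served as controls.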

[6] = system: rat mesenteric arteries; test: Isometric force development, isolated rat mesenteric arteries
Procedure, shortened: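 After CO₂ euthanasia, two mesenteric artery rings (1.5 mm, 2nd and 3rd branch) were mounted on 20 μm wires in a wire myograph with modified Krebs-Henseleit buffer. Viability was checked with KCl 60 mmol/L. Endothelium was confirmed by acetylcholine (10^-5 mol/L) relaxation of rings precontracted with U46619 (10^-6 mol/L).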

[7] = system: Wistar rats; test: Blood lymphocyte count in rats after oral administration; type: in vivo, rat
[8] = molecular target: T2, human S1P4 receptor (Homo sapiens, UniProt O95977); type: biochemical
T2 sequence (O95977 1-384): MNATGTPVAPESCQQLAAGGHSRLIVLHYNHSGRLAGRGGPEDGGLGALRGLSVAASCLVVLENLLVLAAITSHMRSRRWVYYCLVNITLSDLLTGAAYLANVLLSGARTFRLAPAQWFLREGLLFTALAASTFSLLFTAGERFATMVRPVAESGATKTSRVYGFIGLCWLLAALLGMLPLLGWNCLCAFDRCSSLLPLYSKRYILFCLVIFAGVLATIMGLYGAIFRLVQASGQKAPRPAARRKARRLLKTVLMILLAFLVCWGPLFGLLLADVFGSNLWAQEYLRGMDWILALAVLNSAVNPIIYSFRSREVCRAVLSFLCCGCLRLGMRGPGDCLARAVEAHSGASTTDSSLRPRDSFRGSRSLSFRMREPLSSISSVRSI
Procedure, shortened: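 Membranes from CHO cells expressing recombinant human S1P4 were used for (35S)-GTPγS binding as a measure of G protein activation. EC50 was fitted with the compound's own maximal response as the top and the no-effect level of the lowest concentration as the bottom.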

[9] = molecular target: T1, S1P1 receptor; type: biochemical
[10] = system: human bronchi; test: Isometric force development, isolated human bronchial rings
[11] = molecular target: T3, S1P2 receptor (Homo sapiens, UniProt O95136); type: biochemical
[12] = molecular target: T3, S1P2 receptor; test: Impedance-based analysis of S1P2 receptor signaling in CHO-hS1P2 cells; type: cell-based; details: 0.05-5000 nM
[13] = molecular target: human S1P3 receptor (Homo sapiens, UniProt Q99500); type: biochemical
[14] = molecular target: human S1P5 receptor (Homo sapiens, UniProt Q9H228); type: biochemical
[15] = molecular target: T1, S1P1 receptor; test: Ca2+ signaling in CHO cells expressing recombinant human S1P1 receptor; type: cell-based
[16] = system: C57BL/6 mice; test: Lymphocyte count and plasma concentration in mice; type: in vivo, mouse; details: three repeated doses of 6 mg·kg^‐1·day^‐1, day 0 vs day 2 (data not shown)
[17] = Compound concentrations in rat plasma; type: in vivo; details: for plasma concentration at time of maximal lymphocyte count reduction (6 hours): rats
[18] = molecular target: T1, S1P1 receptor; type: biochemical; remark: listed apart in the source
[19] = EC50 hS1P4, (35S)-GTPγS, CHO membranes, geometric mean, n = 2‐4
[20] = percentage of maximal response induced by 1 or 10 μmol·L^‐1 S1P

T3 sequence (O95136 whole entry): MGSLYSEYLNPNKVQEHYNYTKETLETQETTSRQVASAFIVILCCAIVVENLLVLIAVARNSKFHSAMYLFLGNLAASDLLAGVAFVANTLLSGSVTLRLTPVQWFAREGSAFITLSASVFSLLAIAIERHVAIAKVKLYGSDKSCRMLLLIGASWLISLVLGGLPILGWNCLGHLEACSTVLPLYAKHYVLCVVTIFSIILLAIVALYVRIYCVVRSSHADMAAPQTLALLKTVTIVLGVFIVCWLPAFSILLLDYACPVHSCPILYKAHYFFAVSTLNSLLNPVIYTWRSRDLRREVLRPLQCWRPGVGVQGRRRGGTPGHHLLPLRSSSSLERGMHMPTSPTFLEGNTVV
Chain of human S1P3 receptor (Q99500 whole entry): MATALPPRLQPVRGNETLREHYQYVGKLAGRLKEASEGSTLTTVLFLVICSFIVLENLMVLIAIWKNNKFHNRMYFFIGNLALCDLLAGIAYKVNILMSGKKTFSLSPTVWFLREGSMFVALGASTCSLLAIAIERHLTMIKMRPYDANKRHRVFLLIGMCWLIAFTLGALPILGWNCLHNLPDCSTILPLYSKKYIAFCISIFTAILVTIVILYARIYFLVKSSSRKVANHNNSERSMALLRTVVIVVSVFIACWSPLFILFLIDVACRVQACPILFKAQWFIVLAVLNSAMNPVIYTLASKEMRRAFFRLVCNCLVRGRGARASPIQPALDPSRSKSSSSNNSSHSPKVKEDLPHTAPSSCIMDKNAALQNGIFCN
T1 sequence (P21453 whole entry): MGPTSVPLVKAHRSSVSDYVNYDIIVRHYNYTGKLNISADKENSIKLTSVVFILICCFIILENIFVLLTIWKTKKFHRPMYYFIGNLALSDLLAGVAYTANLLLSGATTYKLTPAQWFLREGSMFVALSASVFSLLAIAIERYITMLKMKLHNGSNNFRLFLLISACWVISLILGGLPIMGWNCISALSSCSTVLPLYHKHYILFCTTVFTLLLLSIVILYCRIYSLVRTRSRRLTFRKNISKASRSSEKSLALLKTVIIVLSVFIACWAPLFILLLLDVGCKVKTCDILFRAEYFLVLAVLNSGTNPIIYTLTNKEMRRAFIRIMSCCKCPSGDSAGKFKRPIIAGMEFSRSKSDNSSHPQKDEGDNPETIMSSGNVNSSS
Chain of human S1P5 receptor (Q9H228 whole entry): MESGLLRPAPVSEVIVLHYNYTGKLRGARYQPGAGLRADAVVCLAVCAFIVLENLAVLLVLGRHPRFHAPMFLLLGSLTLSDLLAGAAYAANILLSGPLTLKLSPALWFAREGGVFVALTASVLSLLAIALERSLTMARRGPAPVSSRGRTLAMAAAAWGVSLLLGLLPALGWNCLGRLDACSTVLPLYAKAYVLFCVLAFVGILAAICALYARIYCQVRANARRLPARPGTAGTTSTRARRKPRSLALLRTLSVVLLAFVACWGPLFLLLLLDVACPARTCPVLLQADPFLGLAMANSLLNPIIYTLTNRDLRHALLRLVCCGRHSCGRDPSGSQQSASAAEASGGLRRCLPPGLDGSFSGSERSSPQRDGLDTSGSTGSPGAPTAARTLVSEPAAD

- contraction of rat mesenteric arteries ([6]; 1, 10 or 100 nmol·L^‐1, n = 4): concentration‐dependent contraction
- E max (%) hS1P4 [8, 20]: 109%
- EC50 ([8]; read-out: EC50 hS1P4, (35S)-GTPγS, CHO membranes, geometric mean, n = 2‐4): 64 nM
- pEC50 contraction of human bronchi ([10]; mean ± SEM, n = 4): 6.4 ± 0.5
- E max (%) hS1P2 [11, 20]: 11%
- E max (%) hS1P5 [14, 20]: 43%
Structure (SMILES): CCCCCCCCc1ccc(CCC(N)(CO)COP(=O)(O)O)cc1 (stereo not drawn) [pFTY720, reference compound]
- contraction of upper and lower rat trachea ([1]; 10, 100 or 1000 nmol·L^‐1, n = 4): concentration‐dependent contractile response
- E max contraction of human bronchi ([10]; % of reference contraction to KCl (50 mmol·L^‐1), mean ± SEM, n = 4): 86.5 ± 20.2%

- EC50 [4]: 34 nM
- EC50 [8, 19]: 60 nM
- EC50 [13]: 0.1 nM
Structure (SMILES): CCCCCCCCCCCCC/C=C/[C@@H](O)[C@@H](N)COP(=O)(O)O [S1P, Sphingosine‐1‐phosphate, reference compound]
- constriction of lower rat trachea ([1]; 1 μmol·L^‐1, in presence of Ca^2+ (2.5 mmol·L^‐1), n = 3): induced lower rat trachea constriction

Continued, molecule first:

Structure (SMILES): CCCCCCCOc1ccc(CCC(N)(CO)COP(=O)(O)O)cc1C(F)(F)F (stereo not drawn) [p-amiselimod (pMT-1303)]
- rat trachea constriction ([1]; lower rat trachea, 1 μmol·L^‐1 and 10 μmol·L^‐1): induced effective rat trachea constriction

Structure (SMILES): CCCCCCCCc1ccc(CCC(N)(CO)CO)cc1 [FTY720, reference compound]
- Penh (index of bronchoconstriction) vs vehicle ([2]; 3 or 10 mg·kg^‐1 p.o. single dose): significant dose‐dependent increases
- decrease of heart rate (HR) ([3]; 3 mg·kg^‐1 single oral dose): 26 ± 8 bpm
- increase of mean arterial blood pressure (MAP) ([3]; 3 mg·kg^‐1 single oral dose, 48 hours observation period): 12 ± 2 mmHg

Structure (SMILES): CCc1cc(-c2noc(-c3cc(OC)nc(C4CCCC4)c3)n2)cc(C)c1OC[C@@H](O)CO [Cenerimod, (S)‐3‐(4‐(5‐(2‐cyclopentyl‐6‐methoxypyridin‐4‐yl)‐1,2,4‐oxadiazol‐3‐yl)‐2‐ethyl‐6‐methylphenoxy)propane‐1,2‐diol]
- EC50 [4]: 1040 nM
- fold less potent in Ca^2+ signaling than in (35S)‐GTPγS assays ([4]; HUVEC): approximately 500 fold
- mice completely protected from disease development ([5]; 6 mg·kg^‐1·day^‐1 from day 0 (preventive), n = 8): Five out of eight
- clinical score reached (maximum reduction), all treated mice ([5]; 6 mg·kg^‐1·day^‐1 from day 14 (therapeutic), n = 8): 0.5
- incidence and severity of spinal cord demyelination ([5]; preventive or therapeutic regimen, 6 mg·kg^‐1·day^‐1): equally reduced
- maximal clinical score of the individual mice that developed disease ([5]; preventive treatment 6 mg·kg^‐1·day^‐1, three of eight mice): 2.5 and 3.0 and 0.5
- time to reach clinical score of 0.5 after treatment initiation, two mice ([5]; therapeutic treatment): ≤ 11 days
- contraction of rat mesenteric arteries ([6]; 10 μmol·L^‐1, n = 4): did not contract
- Penh (index of bronchoconstriction) vs vehicle ([2]; 100 mg·kg^‐1 p.o., 4 hours evaluation period): did not increase
- single oral dose at which plateau of lymphocyte reduction is reached [7]: 1 mg·kg^‐1
- time until lymphocyte count returned to predose levels ([7]; 1 mg·kg^‐1 single oral dose): ≤ 48 h
- decrease of blood lymphocyte count ([7]; 1 mg·kg^‐1 single oral dose, P < .001): 63 ± 4%
- blood lymphocyte count after dosing ([7]; 1 mg·kg^‐1 single oral dose, from 7900 ± 690 before dosing): 2900 ± 370 lymphocytes/μL
- time until lymphocyte count returned to physiological levels after the last dose ([7]; 1 mg·kg^‐1·day^‐1 oral for 7 days (data not shown)): ≤ 2 days
- reduction of blood lymphocyte count at 48 hours ([7]; 3 mg·kg^‐1 single oral dose): more than 40%
- time until lymphocyte count returned to physiological levels after the last dose ([7]; 3 mg·kg^‐1·day^‐1 oral for 7 days (data not shown)): ≤ 4 days
- reduction of peripheral blood lymphocyte count after 48 hours ([7]; 10 mg·kg^‐1 single oral dose): 65 ± 3%
- contraction of upper and lower rat trachea ([1]; highest tested concentration 10 μmol·L^‐1, n = 4): complete lack of response
- EC50 ([8]; EC50 S1P4 receptor, (35S)-GTPγS, human recombinant receptor): 2100 nM
- EC50 [8, 19]: 2130 nM
- Emax ([8]; read-out: E max (%) hS1P4): 123%
- fold higher potency on the S1P1 receptor compared to the natural ligand S1P ([9]; (35S)-GTPγS EC50 ratio): 16 fold
- Emax ([9]; read-out: E max (%) hS1P1): 126%
- contraction of human bronchi ([10]; 10 μmol·L^‐1): no contraction
- EC50 [11]: > 10000 nM
- agonist activity on the S1P2 receptor ([11]; up to the highest tested concentration (10 μmol·L^‐1)): no detectable agonist activity
- S1P2 receptor agonist activity in more sensitive (cellular) assays [12]: no S1P2 receptor agonist activity
- EC50 [13]: 228 nM
- fold less active at the S1P3 receptor than S1P ([13]; (35S)-GTPγS EC50 ratio): at least 2000 fold
- fold less active at the S1P3 receptor than pFTY720 ([13]; (35S)-GTPγS EC50 ratio): 400 fold
- Emax ([13]; read-out: E max (%) hS1P3): 81%
- EC50 [14]: 36 nM
- fold less potent on the S1P5 receptor than pFTY720 ([14]; (35S)-GTPγS EC50 ratio): 70 fold
- fold more potent on the S1P5 receptor than the natural ligand S1P ([14]; (35S)-GTPγS EC50 ratio): twofold
- Emax ([14]; read-out: E max (%) hS1P5): 65%
- EC50 [15]: 124 nM
- compound accumulation [16]: absence of compound accumulation
- effect on heart rate (HR) ([3]; 30 mg·kg^‐1 single oral dose): no effect
- decrease of mean arterial blood pressure (MAP) ([3]; 30 mg·kg^‐1 single oral dose, 48 hours observation period): 9 ± 3 mmHg
- plasma concentration ([17]; 4 hours after oral administration of 100 mg·kg^‐1, Wistar rats (Penh study)): 4.4 ± 0.6 μg·mL^‐1
- Tmax ([17]; Wistar, rat, plasma, po): 3 h
- plasma concentration at time of maximal lymphocyte count reduction (6 hours) ([17]; 1 mg·kg^‐1 single oral dose): 41 ± 2 ng·mL^‐1
- plasma concentration at time of maximal lymphocyte count reduction (6 hours) ([17]; 10 mg·kg^‐1 single oral dose): 869 ± 73 ng·mL^‐1
- EC50 [18]: 2 nM
